According to ChEMBL document CHEMBL1133551, “Non-depolarizing neuromuscular blocking activity of bisquaternary amino di- and tripeptide derivatives” (J Med Chem, 2000):

Assays:
Felis catus [1] = test: Inhibitory potency in anesthetized cats; assay type: functional
Summary of the method: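 Cats of either sex (1.9-2.6 kg), anesthetized i.p. with α-chloralose 80 mg/kg plus pentobarbitone 5 mg/kg and ventilated with room air, 37 ± 1 °C. Sciatic nerve stimulated at 0.1 Hz (0.25-ms supramaximal pulses), tibialis anterior twitch recorded. Increasing doses given iv (jugular) at 30-60-min intervals.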

Felis catus [2] = test: Recovery time (25-75 %) measured for NMB activity in anesthetized cats; assay type: functional, organism-based
Summary of the method: (§1)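 Anesthetized, ventilated cats, tibialis anterior twitch evoked by sciatic nerve stimulation at 0.1 Hz; iv doses giving 80-95% block. Onset is injection to the first maximally depressed twitch. Duration is injection to 90% spontaneous recovery relative to predrug twitch.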

Gallus gallus [3] = species on record: Gallus gallus; test: Dose causing 50% block of muscle twitch in isolated chick biventer cervicis muscle (Increase in baseline tension); settings: Muscle tissue, read-out: ED50 (the source's name)
Felis catus [4] = test: Onset time was measured for NMB activity in anesthetized cats; assay type: functional; summary of the method: as §1
Felis catus [5] = test: Duration (90%) measured for NMB activity in anesthetized cats; assay type: functional; summary of the method: as §1
Felis catus [6] = test: Inhibition of stimulated vagus nerve-induced bradycardia in anesthetized cats; assay type: functional
Summary of the method: (§2)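 Anesthetized cats. Every 100 s the vagus nerve was stimulated for 10 s at 2-5 Hz to evoke bradycardia, and the cervical sympathetic nerve was stimulated to evoke nictitating membrane contraction. Near the end of experiments, logarithmically increasing iv doses were given at 100-s intervals. Doses giving 50% block were obtained by regression and interpolation.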

[7] = (§3) Dose causing 50% block of muscle twitch in isolated chick biventer cervicis muscle; assay type: functional; settings: Gallus gallus, Muscle tissue; read-out: ED50 (the source's name)
Summary of the method: (§4)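 Isolated chick biventer cervicis nerve-muscle preparation; bath fluid gassed with 5% CO2 in O2, pH 7.4. Motor nerves stimulated at 0.1 Hz with 0.2-ms rectangular pulses at supramaximal voltage to give indirect twitches. Concentration-twitch inhibition lines fitted by least squares, and the concentration producing 50% twitch block (µM) was read off.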

Gallus gallus [8] = species on record: Gallus gallus; test: -logED50 value for chick biventer determined.; assay type: functional; summary of the method: as §4
Gallus gallus [9] = species on record: Gallus gallus; test: as §3; assay type: functional, Muscle tissue; summary of the method: as §4
Felis catus [10] = species on record: Felis catus; test: Inhibition of superior cervical nerve-induced contractions of the nictitating membrane; assay type: functional; summary of the method: as §2
Felis catus [11] = species on record: Felis catus; test: Inhibition of stimulated vagus nerve-induced bradycardia; assay type: functional; summary of the method: as §2
Felis catus [12] = test: Inhibitory potency in anesthetized cats, and Onset time is reported; assay type: functional
Summary of the method: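 Anesthetized cats (alpha-chloralose/pentobarbitone i.p., ventilated, 37 ± 1 °C). Tibialis anterior twitch evoked via sciatic nerve at 0.1 Hz, 0.25-ms supramaximal pulses. Increasing i.v. (jugular) doses at 30-60-min intervals. ED50 interpolated from log dose lines over 15-85% block. Onset, from injection to first maximally depressed twitch, measured at doses giving 80-95% block.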

[13] = Dose causing 50% block of muscle twitch in isolated chick biventer cervicis muscle (Increase in baseline tension); settings: Gallus gallus, Muscle tissue; read-out: ED50 (the source's name)
Felis catus [14] = test: Inhibition of superior cervical nerve-induced contractions of the nictitating membrane in anesthetized cats; assay type: functional
Summary of the method: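 Cats of either sex (1.9-2.6 kg), anesthetized with i.p. alpha-chloralose 80 mg/kg plus pentobarbitone 5 mg/kg, ventilated to keep arterial pH 7.3-7.4, 37 ± 1 °C. Nictitating membrane contractions evoked by cervical sympathetic nerve stimulation, recorded every 100 s. Logarithmically increasing doses injected into the jugular vein at 100-s intervals; 50%-blocking dose obtained by regression and interpolation.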

Monkey [15] = test: Duration (90%) measured for NMB activity in anesthetized rhesus monkeys; assay type: functional, Cercopithecidae
Summary of the method: (§5)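 Anesthetized, ventilated Rhesus monkeys; iv dosing at 3 × the 90% blocking dose. Onset is injection to the first maximally depressed twitch. Duration is injection to 90% spontaneous recovery versus predrug twitch.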

Monkey [16] = test: Onset time was measured for NMB activity in anesthetized rhesus monkeys; assay type: functional, Cercopithecidae; summary of the method: as §5
Monkey [17] = test: Recovery time (25-75 %) measured for NMB activity in anesthetized rhesus monkeys; assay type: functional, organism-based; settings: Cercopithecidae; summary of the method: as §5
Monkey [18] = test: Inhibitory potency in anesthetized rhesus monkeys; assay type: functional; settings: Cercopithecidae, in Macaca mulatta
Felis catus [19] = test: Inhibition of superior cervical nerve-induced contractions of the nictitating membrane in anesthetized cats; Pre- and post-block increases in twitch tension and short-lived muscle fasciculations 20-30 s after dosing; assay type: functional, organism-based; summary of the method: as §2

COc1ccc(CC2c3cc(OC)c(OC)cc3CC[N+]2(C)CCC(=O)OCCCCCOC(=O)CC[N+]2(C)CCc3cc(OC)c(OC)cc3C2Cc2ccc(OC)c(OC)c2)cc1OC (stereo unspecified)
ED50 (Felis catus [1]): 0.1 µmol/kg
Recovery (Felis catus [2]): 5.9 min
EC50 (Gallus gallus [3]): 0.41 µM
Onset (Felis catus [4]): 5.8 min
Duration (Felis catus [5]): 19.4 min
ED50 (Felis catus [6]): 1.6 µmol/kg

C[N+]1(CCNC(=O)C(Cc2ccccc2)NC(=O)C[N+]2(C)CCCCC2)CCOCC1 (stereo unspecified)
EC50 [7]: 407 µM
pCB50 (Gallus gallus [8]): 3.39

C[N+](C)(C)CC(=O)NCC(=O)NCC[N+]1(C)CCOCC1
EC50 (Gallus gallus [9]; Gallus gallus, Muscle tissue, read-out: ED50 (the source's name)): > 390 µM

O=C(C[N+]1(Cc2ccc([N+](=O)[O-])cc2)CCCCC1)NC(Cc1ccccc1)C(=O)NCC[N+]1(Cc2ccc([N+](=O)[O-])cc2)CCOCC1.[Br-].[Br-] (stereo unspecified)
ED50 (Felis catus [1]): 10.1 µmol/kg
ED50 (Felis catus [10]): > 11.2 µmol/kg
ED50 (Gallus gallus [9]): 19.8 µM
ED50 (Felis catus [11]): 0.8 µmol/kg

CC(=O)O[C@H]1C[C@@H]2CC[C@@H]3[C@H](CC[C@@]4(C)[C@H]3C[C@H]([N+]3(C)CCCCC3)[C@@H]4OC(C)=O)[C@@]2(C)C[C@@H]1[N+]1(C)CCCCC1 [PANCURONIUM]
ED50 (Felis catus [12]): 0.03 µmol/kg
Recovery (Felis catus [2]): 4 min
EC50 [13]: 0.2 µM
Onset (Felis catus [4]): 4.1 min
Duration (Felis catus [5]): 11.7 min
pCB50 (Gallus gallus [8]): 6.7
ED50 (Felis catus [6]): 0.07 µmol/kg

C=CC[N+]1([C@H]2C[C@H]3[C@@H]4CC[C@H]5C[C@H](O)[C@@H](N6CCOCC6)C[C@]5(C)[C@H]4CC[C@]3(C)[C@H]2OC(C)=O)CCCC1 [ROCURONIUM]
ED50 (Felis catus [12]): 0.25 µmol/kg
Recovery (Felis catus [2]): 2.9 min
ED50 (Felis catus [14]): 0.16 µmol/kg
Duration (Monkey [15]): 13.6 min
Onset (Monkey [16]): 3.1 min
EC50 [13]: 0.76 µM
Onset (Felis catus [4]): 2 min
Duration (Felis catus [5]): 8.3 min
pCB50 (Gallus gallus [8]): 6.12
ED50 (Felis catus [6]): 2.17 µmol/kg
Recovery (Monkey [17]): 5 min

C[N+](C)(C)CCOC(=O)CCC(=O)OCC[N+](C)(C)C [SUXAMETHONIUM]
ED50 (Felis catus [1]): 0.11 µmol/kg
ED90 (Monkey [18]): 5.04 µmol/kg
Recovery (Felis catus [2]): 1.9 min
Duration (Monkey [15]): 9.7 min
Onset (Monkey [16]): 1.5 min
ED50 (Felis catus [19]): Pre- and post-block increases in twitch tension and short-lived muscle fasciculations 20-30 s after dosing
EC50 (Gallus gallus [3]): 0.54 µM
Onset (Felis catus [4]): 1.7 min
Duration (Felis catus [5]): 5.7 min
Recovery (Monkey [17]): 2.9 min
